# Sampled rows, rich in hits. Any-hit rate of the full collection: about 3.1%.
# KCNQ1 act = human KCNQ1 channel potentiation or activation. 310,000 tested, 0.35% active. P51787. CHO-K1 KCNQ1, thallium flux FluxOR fluorescence; hits give high values. B-score at 10 µM;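 active = fluorescence ratio B-score, a plate-corrected score, at least three library SD, with initial intensity B-score within 5 SD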
# Target sequence (P51787 whole entry, looked up): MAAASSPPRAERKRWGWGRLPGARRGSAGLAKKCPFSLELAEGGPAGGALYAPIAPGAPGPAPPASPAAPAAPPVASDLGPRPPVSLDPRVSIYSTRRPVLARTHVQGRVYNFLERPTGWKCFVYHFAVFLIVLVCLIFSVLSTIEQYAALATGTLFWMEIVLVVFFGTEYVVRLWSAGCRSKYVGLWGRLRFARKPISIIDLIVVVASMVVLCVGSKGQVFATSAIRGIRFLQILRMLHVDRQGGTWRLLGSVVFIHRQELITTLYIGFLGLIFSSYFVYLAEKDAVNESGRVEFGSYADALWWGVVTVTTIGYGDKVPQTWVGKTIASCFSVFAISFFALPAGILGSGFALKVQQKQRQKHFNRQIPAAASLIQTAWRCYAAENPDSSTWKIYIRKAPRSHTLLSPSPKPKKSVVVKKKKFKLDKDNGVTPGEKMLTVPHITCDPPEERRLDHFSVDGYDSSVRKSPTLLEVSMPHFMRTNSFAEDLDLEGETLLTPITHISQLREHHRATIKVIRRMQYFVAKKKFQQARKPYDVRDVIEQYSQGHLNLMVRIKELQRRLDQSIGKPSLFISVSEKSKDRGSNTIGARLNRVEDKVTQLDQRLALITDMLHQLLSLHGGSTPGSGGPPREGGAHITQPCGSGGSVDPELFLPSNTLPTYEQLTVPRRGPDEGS
#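 assay system = CHO-K1 cells stably expressing KCNQ1 | medium = assay buffer, equal DMSO in all wells | timing = 37 °C overnight plating, 90-min dark dye load, 20-min compound pretreatment | measured by = kinetic FluxOR thallium fluorescence, 10-s 1-Hz baseline, 110-s post-stimulus read | measure = fluorescence change relative to baseline, converted to B score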
# KCNQ1 block = blocks the human KCNQ1 potassium channel; P51787; CHO-K1 KCNQ1, FluxOR thallium flux fluorescence; hits give high values; B-score at 10 µM; 310,000 tested, 1.3% active; AID 2642;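 active = compounds whose thallium flux B-score, printed positive for inhibition, exceeds three library SD while starting fluorescence stays within three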;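 note: channel opened by potassium depolarization with thallium stimulus after 20 min compound exposure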
# KCNK3 block = human KCNK3 channel inhibition, primary screen | 340,000 tested, 0.84% active | O14649 | CHO-KCNK3 thallium flux, FluxOR fluorescence; hits give low values | B-score at 10 µM | AID 602410;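 active = B-score under library mean minus 4 SD, starting fluorescence ratio at most library mean plus 5 SD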;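 note: more negative B-score means stronger inhibition of thallium flux through KCNK3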
# KCNK9 block = inhibitors of human KCNK9 two-pore domain potassium channel; B-score at 10 µM; HEK293 KCNK9, FluxOR thallium flux fluorescence; hits give low values; 310,000 tested, 1.2% active;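 active = ratio B-score over 3 SD below the library mean, with starting fluorescence within 5 SD of its mean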;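 note: negative B-score means less thallium flux so channel inhibition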
# hERG protect = hERG (human) protection from proarrhythmic block; Q12809; CHO-hERG, FluxOR thallium flux, dofetilide IC70 present; activation (rescue from dofetilide block), less the hit threshold, % at 10 µM; 310,000 tested, 0.51% active; AID 1511;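 active = activation above the mean of controls blocked by dofetilide plus 5 SD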;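 note: thallium influx through hERG after potassium depolarization seen as dye fluorescence rise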
# * = called active by the depositor; i = inactive; nt = not tested or not shown.
SMILES,KCNQ1 act,KCNQ1 block,KCNK3 block,KCNK9 block,hERG protect
COc1ccc(NC(=S)N/N=C/c2cccn2Cc2ccccc2F)cc1,i,i,i,i,-6
COc1ccc(C(=O)Nc2ccc(NC(C)=O)cc2)cc1S(=O)(=O)N1CCCCC1C (stereo not drawn),nt,nt,i,nt,nt
c1cc2c3c(cccc3c1)NC1(CCC3(CC1)Nc1cccc4cccc(c14)N3)N2,i,11*,i,i,-8
COc1ccc(-n2c(NC(=O)c3ccc(Br)o3)c(C#N)c3nc4ccccc4nc32)cc1,i,7*,nt,i,-14
CC1CCCC(NC(=O)CCS(=O)(=O)c2cc3c(cc2Cl)NC(=O)CO3)C1C (stereo not drawn),i,i,i,i,-5
Cc1ccc([N+](=O)[O-])cc1NC(=O)C1CCCC1,i,i,i,i,5.0*
COc1ccccc1NC(=O)C(=O)NNC(=O)c1ccco1,16*,i,i,i,22*
Cc1ccc(N=Nc2ccc(O)c3ncccc23)cc1,16*,i,i,i,20*
O=C(CCC1CCCN(C2C3CC4CC(C3)CC2C4)C1)NCc1ccc(F)c(F)c1 (stereo not drawn),i,i,i,i,-9
CC(=O)OCC(=O)Nc1ccc(Br)c(C)c1,i,i,i,i,-9
Cc1ccc(S(=O)(=O)NCc2ccc(C(=O)N3CCN(Cc4ccccc4)CC3)cc2)cc1,i,i,-9.3*,i,-4
Cn1c(-c2c(N)n(C3CCCC3)c3nc4ccccc4nc23)nc2ccccc21,i,i,-11*,i,-14
CCCCOc1ccc(C(=O)N/N=C/c2ccc(OCCN3CCCCC3)c(OC)c2)cc1,i,6*,i,i,-15
CCOC(=O)C1=C(C)N=C2SCCC(=O)N2C1c1ccc(C(=O)OC)cc1 (stereo not drawn),i,i,i,i,-8
Cc1c(C(=O)N2CCN(Cc3ccc4c(c3)OCO4)CC2)sc2ncnc(N3CCN(c4ccccc4)CC3)c12,i,7*,i,i,-17
Oc1ccc(N2CCN(Cc3nc4ccccc4[nH]3)CC2)cc1,i,i,i,i,-9
O=C(NC(=S)N1CCCc2ccccc21)c1ccc(Br)cc1,16*,i,i,i,43*
COCC(=O)Nc1nc2ccccc2s1,i,i,i,i,-4
CC(=O)c1ccc(-c2cccc(-c3nc4ccccn4c3NC3CCCCC3)c2)cc1,i,i,i,-7.7*,-6
Cc1ccc(O)c(NC(=O)c2cccc(NC(=O)c3ccco3)c2)c1,i,i,-9.4*,-6.9*,-9
COCCn1c(=S)[nH]c2sc3c(c2c1=O)CCC(C)C3 (stereo not drawn),60*,i,i,i,27*
CCOc1ccccc1C(=O)Nc1ccccc1O,i,i,i,-6.7*,-20
Oc1ccc(N=Nc2ccc3c(c2)OCO3)c2ccccc12,9*,i,nt,i,-4
CCOc1ccccc1C(=O)Nc1cccc2ccccc12,i,i,i,i,-2
COC(=O)C1=C(C)NC2=C(C(=O)CCC2)C1c1ccc(-c2ccsc2C(=O)OC)o1 (stereo not drawn),i,i,i,i,14*
SMILES,KCNQ1 act,KCNQ1 block,KCNK3 block,KCNK9 block,hERG protect
CC(C)N(Cc1ccccc1)C(=O)CN1C(=O)NC(Cc2ccccc2)(c2ccccc2)C1=O (stereo not drawn),i,i,i,i,-13
CSc1ccc(/C=C2/C(=N)N3N=C(CC(=O)N4CCCC4)SC3=NC2=O)cc1,i,i,i,i,-3
O=c1nc(Nc2ccc([N+](=O)[O-])cc2)[nH]c(=O)[nH]1,i,i,i,i,-2
CCC(=NCCc1c(C)[nH]c2ccc(OC(F)(F)F)cc12)C1=C(O)CC(c2ccccc2)CC1=O (stereo not drawn),i,i,i,i,-15
CCCN(C(=O)COc1ccc(C(C)=O)cc1OC)C1CCS(=O)(=O)C1 (stereo not drawn),nt,nt,i,nt,nt
O=[N+]([O-])c1ccccc1/C=N/N1CCN(c2ccc(Cl)cc2)CC1,i,i,i,-7.7*,-8
O=C(NCc1ccccc1)c1ccc(S(=O)(=O)N2CCCc3ccccc32)cc1,i,i,i,-7.3*,-15
O=C(NNC(=O)c1ccncc1)Nc1ccc([N+](=O)[O-])cc1,i,7*,i,i,-3
COc1ccc2ccccc2c1-c1sc(Nc2ccccc2)n[n+]1-c1ccc(F)cc1,i,7*,i,-7.4*,-27
CCc1ccccc1NC(=O)CSc1nnc(Cn2nnc3ccccc32)n1C,i,i,i,i,-9
CC(=O)C1=C(C)NC(SCC(=O)c2ccc(Cl)cc2)=C(C#N)C1c1ccco1 (stereo not drawn),i,i,i,-15*,-5
FC(F)(F)Oc1ccc(NC(=S)Nc2ccc(OC(F)(F)F)cc2)cc1,i,10*,i,i,-18
CC1(C)CC(c2nc(-c3ccc(Br)cc3)cs2)CCS1 (stereo not drawn),i,i,i,i,-10
CCCCCC(=O)Nc1cccc(C2=NOC3(C2)C[C@@H](C(N)=O)N(C(=O)C2(C)CC2)C3)c1 (stereo partly drawn),i,i,i,i,1
O=C(NC(=S)N1CCCCCC1)c1ccc(Cl)cc1Cl,21*,i,i,i,7.0*
CCCN(CCC)C(=O)CC(c1ccccc1)C1CCOC(C)(C)C1 (stereo not drawn),i,i,i,i,-18
CC(=O)c1c(NC(=O)c2ccccc2)[nH]c(-c2ccccc2)nc1=S,18*,i,i,i,15*
Clc1cnc(N/N=C/c2cccs2)c(Cl)c1,i,6*,i,i,-13
CCCn1nc(NS(=O)(=O)c2cccc3nonc23)c2cc3cccc(C)c3nc21,i,8*,i,i,-9
COc1cc(CN(C)C(C)C(=O)Nc2ccc([N+](=O)[O-])cc2Cl)ccc1OC(F)F (stereo not drawn),i,i,i,i,-12
S=c1nc(Cc2ccc(Cl)cc2)[nH]c2ccccc12,43*,i,i,i,4
COc1ccc(NS(=O)(=O)c2ccc3ccccc3c2)c2ncccc12,11*,i,i,i,5.7*
CCOC(=O)n1c(=O)n(Cc2ccccc2Cl)c2ccccc21,i,i,i,i,-6
CCOc1ccc(-c2nc(C#N)c(N3CCN(C)CC3)o2)cc1,i,i,i,i,-7
COc1cc(C2NC(=O)NC(C)=C2C(=O)OCC2CCCCC2)ccc1O (stereo not drawn),i,i,i,i,7.1*

# Screening data (PubChem BioAssay)
